Experimental findings from ChEMBL document CHEMBL4673342, “Lipid-Lowering Activities of Cucurbitacins Isolated from Trichosanthes cucumeroides and Their Synthetic Derivatives” (2020) are described below.

The structures appear in SMILES notation. The source made the active and inactive calls. The calls are words filed in the database; no cut-off is given here.

Assay [1] relates to HepG2. As to the kind of experiment: Down regulation of PCSK9 protein expression in human HepG2 cells by Western blot analysis. The assay is classed as functional, cell-based. Particulars: dose 1-20 µM. In outline: (§1)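 HepG2 cells were cultured 12 h, then held a further 24 h in medium with 2% LPDS. Cells were treated with compound across a concentration range, lysed with protease/phosphatase inhibitors, and 30 µg protein was run on 8% SDS-PAGE and blotted to PVDF. Membranes were blocked in 5% milk and probed overnight at 4 °C for LDLR or PCSK9. Mean ± SEM, n ≥ 5.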
In general terms: In western blotting, separated proteins are transferred to a membrane and probed.

Assay [2] has as its system HepG2. As to the kind of experiment: Upregulation of LDLR protein expression in human HepG2 cells by Western blot analysis. In kind it is functional, cell-based. The conditions noted are these: dose 1-20 µM. The method, boiled down:
as §1

Assay [3] in a line: Induction of […] uptake in human HepG2 cells assessed as fold change at 5 uM by DIL probe based fluorescence assay. The assay is classed as functional. The method, boiled down: (§2)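 HepG2 cells (passages 4–11) in DMEM/10% FBS were treated with DMSO or compound at 5 µM, then given DiI-labelled human plasma LDL (20 µg/mL) for 3 h at 37 °C in the dark. After ice-cold PBS/0.4% albumin rinses, cell-bound dye was extracted with isopropanol and fluorescence read at 520–578 nm. Uptake rate is relative to DMSO. Positive control nagilactone B at 5 µM; n = 3.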

Assay [4] has as its system HepG2. Description: Induction of […] uptake in human HepG2 cells at 5 uM by DIL probe based fluorescence assay. In kind it is functional, cell-based. The method, boiled down:
as §2

Consider `CC(=O)OC(C)(C)/C=C/C(=O)[C@](C)(O)[C@H]1[C@H](O)C[C@@]2(C)[C@@H]3[C@@H](O)C=C4[C@@H](CC(=O)[C@@H](O)C4(C)C)[C@]3(C)C(=O)C[C@]12C`, for which the Activity result with HepG2 [1] and with HepG2 [2] was “Dose-dependent effect” each time.
Consider `CC(C)c1oc(=O)cc2c1[C@@H](O)[C@H]1OC(=O)[C@@]3(C)C[C@@H](O)[C@@H](O)[C@@]2(C)C13` (stereo not given in full), for which, in assay [3], the “fold change (FC)” value worked out at 2.07.
As to `CC(=O)[C@H]1[C@H](O)C[C@@]2(C)[C@@H]3CC=C4[C@@H](CC(=O)[C@@H](O)C4(C)C)[C@]3(C)C(=O)C[C@]12C`, the Activity result in the assay with HepG2 [1] and in the assay with HepG2 [2] was “Dose-dependent effect” in each case. In assay [3], the “fold change (FC)” value was 2.53.
`CC(=O)OC(C)(C)CCC(=O)[C@](C)(O)[C@H]1[C@H](O)C[C@@]2(C)[C@@H]3[C@@H](O)C=C4[C@@H](CC(=O)[C@H](O)C4(C)C)[C@]3(C)C(=O)C[C@]12C`: the result with HepG2 [4] was Active.
For the compound `CC(=O)O[C@H]1C(=O)C[C@@H]2C(=CC[C@@H]3[C@@]2(C)C(=O)C[C@]2(C)[C@@H]([C@@](C)(O)C(=O)/C=C/C(C)(C)OC(C)=O)[C@H](O)C[C@@]32C)C1(C)C`, in the assay on HepG2 [4], the outcome was inactive.
Consider `CC(=O)O[C@@H]1C[C@@]2(C)[C@@H]3CC=C4[C@@H](CC(=O)[C@H](O)C4(C)C)[C@]3(C)C(=O)C[C@]2(C)[C@H]1[C@@](C)(O)C(=O)CCC(C)(C)OC(C)=O`, for which, in the assay with HepG2 [4], the outcome was inactive.
The same measure, in the same setting: next, `CC1(C)C(=O)[C@@H](O)C[C@@H]2C1=CC[C@@H]1[C@@]2(C)C(=O)C[C@]2(C)[C@@H]([C@@](C)(O)C(=O)C[C@@H](O)C(C)(C)O)[C@H](O)C[C@@]12C`: “Active”.
